Assay results from ChEMBL document CHEMBL1649256, “Comparison of assessment of oxygen consumption, Etest, and CLSI M38-A2 broth microdilution methods for evaluation of the susceptibility of Aspergillus fumigatus to posaconazole” (2009).
Converted amounts (≈) assume the structure as drawn.

Tests used:
Format in all cases: functional
[1] = test system: Aspergillus fumigatus; experiment: Antimicrobial activity against Aspergillus fumigatus isolate 50 by oxygen consumption method
[2] = test system: Aspergillus fumigatus; experiment: Antimicrobial activity against Aspergillus fumigatus isolate 4 after 24 hrs by Etest; conditions: isolate 4, 24 h
Method in brief: (§1)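 Posaconazole Etest strips on RPMI 1640 agar with 2% glucose, pH 7.0, run per the strip maker's instructions. Incubated at 35°C. MIC read at 24 h and at 48 h, matching the time in each line.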

[3] = test system: Aspergillus fumigatus; experiment: Antimicrobial activity against Aspergillus fumigatus isolate 21 after 24 hrs by Etest; conditions: isolate 21, 24 h
Method in brief: (§2)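 Etest strips on RPMI 1640 agar with 2% glucose, pH 7.0, run per manufacturer's instructions. Incubated at 35°C; MIC read at 24 h.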

[4] = test system: Aspergillus fumigatus; experiment: Antimicrobial activity against Aspergillus fumigatus isolate 24 after 24 hrs by Etest; conditions: isolate 24, 24 h; method in brief: as §2
[5] = test system: Aspergillus fumigatus; experiment: Antimicrobial activity against Aspergillus fumigatus isolate 32 after 24 hrs by Etest; conditions: isolate 32, 24 h; method in brief: as §1
[6] = test system: Aspergillus fumigatus; experiment: Antimicrobial activity against Aspergillus fumigatus isolate 33 after 24 hrs by Etest; conditions: isolate 33, 24 h; method in brief: as §1
[7] = test system: Aspergillus fumigatus; experiment: Antimicrobial activity against Aspergillus fumigatus isolate 44 after 24 hrs by Etest; conditions: isolate 44, 24 h
[8] = test system: Aspergillus fumigatus; experiment: Antimicrobial activity against Aspergillus fumigatus isolate 23 after 48 hrs by Etest; conditions: isolate 23, 48 h
Method in brief: (§3)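 Etest strips on RPMI 1640 agar with 2% glucose, pH 7.0, run per manufacturer's instructions. Incubated at 35°C; MIC read at 48 h.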

[9] = test system: Aspergillus fumigatus; experiment: Antimicrobial activity against Aspergillus fumigatus isolate 24 after 48 hrs by Etest; conditions: isolate 24, 48 h; method in brief: as §3
[10] = test system: Aspergillus fumigatus; experiment: Antimicrobial activity against Aspergillus fumigatus isolate 1 by oxygen consumption method
Method in brief: (§4)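 Conidial suspension in RPMI 1640 broth with posaconazole at 0.25 and 2 μg/ml. Tubes agitated 12 h at 37°C in a biological oxygen monitor. Available oxygen was monitored continuously, and the MIC was assigned from the oxygen quantification.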

[11] = test system: Aspergillus fumigatus; experiment: Antimicrobial activity against Aspergillus fumigatus isolate 14 by oxygen consumption method; method in brief: as §4
[12] = test system: Aspergillus fumigatus; experiment: Antimicrobial activity against Aspergillus fumigatus isolate 16 by oxygen consumption method; method in brief: as §4
[13] = test system: Aspergillus fumigatus; experiment: Antimicrobial activity against Aspergillus fumigatus isolate 21 by oxygen consumption method
Method in brief: (§5)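 Conidial suspension in RPMI 1640 broth, 1.5 ml, with two drug concentrations (0.25 and 2 μg/ml). Tubes agitated 12 h at 37°C in a biological oxygen monitor. Available oxygen monitored continuously and quantified to assign the MIC.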

[14] = test system: Aspergillus fumigatus; experiment: Antimicrobial activity against Aspergillus fumigatus isolate 23 by oxygen consumption method; method in brief: as §5
[15] = test system: Aspergillus fumigatus; experiment: Antimicrobial activity against Aspergillus fumigatus isolate 37 by oxygen consumption method
Method in brief: (§6)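 Conidial suspension in RPMI 1640 broth, tested at two posaconazole levels (0.25 and 2 μg/ml). Agitated for 12 h at 37°C in a biological oxygen monitor. MIC derived from continuous monitoring and quantification of the available oxygen.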

[16] = test system: Aspergillus fumigatus; experiment: Antimicrobial activity against Aspergillus fumigatus isolate 38 by oxygen consumption method; method in brief: as §6
[17] = test system: Aspergillus fumigatus; experiment: Antimicrobial activity against Aspergillus fumigatus isolate 28 by CLSI M38-A2 broth microdilution method
Method in brief: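 Reference broth microdilution per CLSI M38-A2. MIC read as absence of visible growth at 48 h. C. parapsilosis ATCC 22019 and C. krusei ATCC 6258 QC strains run in each test session.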

[18] = test system: Aspergillus fumigatus; experiment: Antimicrobial activity against Aspergillus fumigatus isolate 38 by CLSI M38-A2 broth microdilution method
Method in brief: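 CLSI M38-A2 broth microdilution with posaconazole. MIC taken as the lowest concentration with no visible growth at 48 h. C. parapsilosis ATCC 22019 and C. krusei ATCC 6258 were included as QC strains in every run.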

**Q.** How did the MIC [1] turn out when `CC[C@@H]([C@H](C)O)n1ncn(-c2ccc(N3CCN(c4ccc(OC[C@@H]5CO[C@@](Cn6cncn6)(c6ccc(F)cc6F)C5)cc4)CC3)cc2)c1=O` [POSACONAZOLE] was run?
**A.** Its MIC is ≤ 0.25 µg/mL.

**Q.** And the MIC [2]?
**A.** The MIC was 0.125 µg/mL (≈ 0.178 µM).

**Q.** What about the MIC [3] of the same compound?
**A.** The MIC was 0.25 µg/mL (≈ 0.357 µM).

**Q.** And the MIC [4]?
**A.** Its MIC is 0.125 µg/mL (≈ 0.178 µM).

**Q.** And the MIC [5]?
**A.** The MIC was 0.25 µg/mL (≈ 0.357 µM).

**Q.** What about the MIC [6] of the same compound?
**A.** The MIC was 0.25 µg/mL (≈ 0.357 µM).

**Q.** And the MIC [7]?
**A.** The MIC was ≤ 0.03 µg/mL.

**Q.** And the MIC [8]?
**A.** Its MIC is 0.25 µg/mL (≈ 0.357 µM).

**Q.** What about the MIC [9] of the same compound?
**A.** Its MIC is 0.125 µg/mL (≈ 0.178 µM).

**Q.** What about the MIC [10] of the same compound?
**A.** Its MIC is ≥ 0.5 µg/mL.

**Q.** What about the MIC [11] of the same compound?
**A.** Its MIC is ≤ 0.25 µg/mL.

**Q.** What about the MIC [12] of the same compound?
**A.** The MIC was ≥ 0.5 µg/mL.

**Q.** And the MIC [13]?
**A.** Its MIC is ≤ 0.25 µg/mL.

**Q.** What about the MIC [14] of the same compound?
**A.** Its MIC is ≤ 0.25 µg/mL.

**Q.** What about the MIC [15] of the same compound?
**A.** Its MIC is ≤ 0.25 µg/mL.

**Q.** What about the MIC [16] of the same compound?
**A.** Its MIC is ≤ 0.25 µg/mL.

**Q.** What about the MIC [17] of the same compound?
**A.** Its MIC is 0.25 µg/mL (≈ 0.357 µM).

**Q.** And the MIC [18]?
**A.** Its MIC is 0.125 µg/mL (≈ 0.178 µM).
